Laboratory results as given in ChEMBL document CHEMBL1154186, “Synthesis, kinase inhibitory potencies, and in vitro antiproliferative evaluation of new Pim kinase inhibitors” (J Med Chem, 2009).

What was measured:
[1] = target: MAP/microtubule affinity-regulating kinase 3 (Homo sapiens) (UniProt P27448); experiment: Inhibition of MARK3 assessed as residual enzyme activity at 10 uM relative to untreated control
How it was run: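 Radiometric filter-binding assay at 21 °C for 30 min. Mix: 50 mM Tris/HCl pH 7.5, 0.1 mM EGTA, 0.1% 2-mercaptoethanol, 10 mM Mg acetate and [γ-33P]ATP (800 cpm/pmol) at 5 µM. Stopped with orthophosphoric acid and spotted on P81. Compound at 10 µM; activity given as % remaining versus no-inhibitor control, duplicates. Kinases human full-length unless noted.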

[2] = target: Homeodomain-interacting protein kinase 3 (Homo sapiens) (UniProt Q9H422); experiment: Inhibition of HIPK3 assessed as residual enzyme activity at 10 uM relative to untreated control
How it was run: (§1)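 Kinases of human origin, except CK1δ, which is rat. Run in 50 mM Tris/HCl pH 7.5, 0.1 mM EGTA, 0.1% 2-mercaptoethanol and 10 mM Mg acetate, with [γ-33P]ATP at 20 µM, 30 min at 21 °C. Acid-stopped and captured on P81 filters. Compound tested at 10 µM; residual % of uninhibited control, duplicate determinations.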

[3] = target: MAP kinase-interacting serine/threonine-protein kinase 2 (Homo sapiens) (UniProt Q9HBH9); experiment: Inhibition of MNK2 assessed as residual enzyme activity at 10 uM relative to untreated control
How it was run: (§2)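 Assayed with [γ-33P]ATP at 50 µM and 10 mM Mg acetate in 50 mM Tris/HCl pH 7.5, 0.1 mM EGTA, 0.1% 2-mercaptoethanol, 30 min, 21 °C. Phosphoric acid stop, P81 filter capture. ERK2 and Lck are mouse; AMPK is rat. 10 µM compound; % activity remaining relative to control without inhibitor, duplicates.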

[4] = target: Mitogen-activated protein kinase 8 (Homo sapiens) (UniProt P45983); experiment: Inhibition of JNK1 assessed as residual enzyme activity at 10 uM relative to untreated control; how it was run: as §1
[5] = target: T1, Eukaryotic elongation factor 2 kinase (Homo sapiens) (UniProt O00418); experiment: Inhibition of EF2K assessed as residual enzyme activity at 10 uM relative to untreated control
T1 sequence (whole entry): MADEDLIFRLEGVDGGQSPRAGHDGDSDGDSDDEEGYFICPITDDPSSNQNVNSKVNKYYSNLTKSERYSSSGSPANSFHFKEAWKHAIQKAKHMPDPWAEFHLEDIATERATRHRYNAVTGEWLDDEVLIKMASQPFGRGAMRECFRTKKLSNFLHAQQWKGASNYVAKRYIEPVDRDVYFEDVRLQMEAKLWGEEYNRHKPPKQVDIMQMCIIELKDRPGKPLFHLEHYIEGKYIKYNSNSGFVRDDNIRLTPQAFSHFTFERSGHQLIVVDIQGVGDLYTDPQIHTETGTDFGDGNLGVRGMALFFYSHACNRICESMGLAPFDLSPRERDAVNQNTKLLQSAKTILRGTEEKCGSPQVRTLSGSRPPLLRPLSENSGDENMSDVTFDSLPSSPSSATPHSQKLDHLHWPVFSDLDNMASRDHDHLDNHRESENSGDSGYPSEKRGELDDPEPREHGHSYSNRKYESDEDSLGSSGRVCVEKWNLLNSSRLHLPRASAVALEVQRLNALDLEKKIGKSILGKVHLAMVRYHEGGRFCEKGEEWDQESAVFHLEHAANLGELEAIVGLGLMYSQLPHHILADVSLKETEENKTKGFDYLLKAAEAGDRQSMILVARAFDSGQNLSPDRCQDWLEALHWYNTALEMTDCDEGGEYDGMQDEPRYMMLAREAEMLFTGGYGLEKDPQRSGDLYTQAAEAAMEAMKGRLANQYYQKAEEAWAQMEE

[6] = target: T2, Serine/threonine-protein kinase 3 (Homo sapiens) (UniProt Q13188); experiment: Inhibition of MST2 assessed as residual enzyme activity at 10 uM relative to untreated control; how it was run: as §1
T2 sequence (whole entry): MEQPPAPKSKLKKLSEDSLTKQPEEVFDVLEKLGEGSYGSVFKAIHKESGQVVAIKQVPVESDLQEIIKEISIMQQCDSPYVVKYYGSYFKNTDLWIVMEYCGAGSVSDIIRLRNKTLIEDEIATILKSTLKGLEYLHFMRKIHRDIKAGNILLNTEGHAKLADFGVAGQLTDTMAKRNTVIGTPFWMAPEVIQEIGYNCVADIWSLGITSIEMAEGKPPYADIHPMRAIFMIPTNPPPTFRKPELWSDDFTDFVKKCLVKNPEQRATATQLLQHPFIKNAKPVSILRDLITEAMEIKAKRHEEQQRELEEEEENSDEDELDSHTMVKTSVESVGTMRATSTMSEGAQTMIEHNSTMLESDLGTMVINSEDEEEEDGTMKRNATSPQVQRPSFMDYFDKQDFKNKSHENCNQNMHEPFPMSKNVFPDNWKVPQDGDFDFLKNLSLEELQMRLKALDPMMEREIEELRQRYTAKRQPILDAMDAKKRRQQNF

[7] = target: Ribosomal protein S6 kinase alpha-5 (Homo sapiens) (UniProt O75582); experiment: Inhibition of MSK1 assessed as residual enzyme activity at 10 uM relative to untreated control
[8] = target: Maternal embryonic leucine zipper kinase (Homo sapiens) (UniProt Q14680); experiment: Inhibition of MELK assessed as residual enzyme activity at 10 uM relative to untreated control; how it was run: as §2
[9] = tested on: ROCK2 (Rattus norvegicus); experiment: Inhibition of ROCK2 assessed as residual enzyme activity at 10 uM relative to untreated control
[10] = target: Serine/threonine-protein kinase Chk2 (Homo sapiens) (UniProt O96017); experiment: Inhibition of CHK2 assessed as residual enzyme activity at 10 uM relative to untreated control; how it was run: as §1
[11] = target: Serine/threonine-protein kinase pim-3 (Homo sapiens) (UniProt Q86V86); experiment: Inhibition of Pim-3 assessed as residual enzyme activity at 10 uM relative to untreated control

Chain of MAP kinase-interacting serine/threonine-protein kinase 2 (Homo sapiens) (Q9HBH9 whole entry, looked up): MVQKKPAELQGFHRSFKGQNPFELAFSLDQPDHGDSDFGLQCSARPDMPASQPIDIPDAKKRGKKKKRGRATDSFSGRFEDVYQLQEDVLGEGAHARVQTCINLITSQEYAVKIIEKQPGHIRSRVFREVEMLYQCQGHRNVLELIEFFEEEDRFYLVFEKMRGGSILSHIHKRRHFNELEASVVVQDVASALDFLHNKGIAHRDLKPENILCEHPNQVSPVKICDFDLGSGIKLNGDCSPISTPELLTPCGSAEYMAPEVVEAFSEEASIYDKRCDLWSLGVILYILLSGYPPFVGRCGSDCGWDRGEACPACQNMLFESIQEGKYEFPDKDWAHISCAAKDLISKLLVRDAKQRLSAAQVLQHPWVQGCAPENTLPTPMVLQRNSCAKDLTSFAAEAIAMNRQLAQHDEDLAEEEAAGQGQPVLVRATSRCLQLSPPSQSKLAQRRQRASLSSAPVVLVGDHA
Chain of MAP/microtubule affinity-regulating kinase 3 (Homo sapiens) (P27448 whole entry, looked up): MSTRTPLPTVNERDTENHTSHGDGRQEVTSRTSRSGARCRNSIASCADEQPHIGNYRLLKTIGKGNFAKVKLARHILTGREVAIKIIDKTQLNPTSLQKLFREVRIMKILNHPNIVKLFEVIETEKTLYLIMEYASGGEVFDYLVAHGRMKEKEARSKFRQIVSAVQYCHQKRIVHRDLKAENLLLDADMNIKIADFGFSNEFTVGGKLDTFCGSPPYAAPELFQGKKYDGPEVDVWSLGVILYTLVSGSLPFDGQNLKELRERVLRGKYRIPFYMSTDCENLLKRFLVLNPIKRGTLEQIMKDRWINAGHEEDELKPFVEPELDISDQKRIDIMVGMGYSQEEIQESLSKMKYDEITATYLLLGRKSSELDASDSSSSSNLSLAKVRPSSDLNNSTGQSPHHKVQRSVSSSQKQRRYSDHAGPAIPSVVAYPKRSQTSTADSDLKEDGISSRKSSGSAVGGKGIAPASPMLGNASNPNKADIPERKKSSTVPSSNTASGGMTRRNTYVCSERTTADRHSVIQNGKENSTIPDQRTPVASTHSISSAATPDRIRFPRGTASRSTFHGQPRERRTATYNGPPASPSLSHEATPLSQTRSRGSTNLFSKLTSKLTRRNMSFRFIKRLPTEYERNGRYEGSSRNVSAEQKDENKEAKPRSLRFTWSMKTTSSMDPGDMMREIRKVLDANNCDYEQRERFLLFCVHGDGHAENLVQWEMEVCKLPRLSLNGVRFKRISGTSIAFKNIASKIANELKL
Chain of Homeodomain-interacting protein kinase 3 (Homo sapiens) (Q9H422 whole entry, looked up): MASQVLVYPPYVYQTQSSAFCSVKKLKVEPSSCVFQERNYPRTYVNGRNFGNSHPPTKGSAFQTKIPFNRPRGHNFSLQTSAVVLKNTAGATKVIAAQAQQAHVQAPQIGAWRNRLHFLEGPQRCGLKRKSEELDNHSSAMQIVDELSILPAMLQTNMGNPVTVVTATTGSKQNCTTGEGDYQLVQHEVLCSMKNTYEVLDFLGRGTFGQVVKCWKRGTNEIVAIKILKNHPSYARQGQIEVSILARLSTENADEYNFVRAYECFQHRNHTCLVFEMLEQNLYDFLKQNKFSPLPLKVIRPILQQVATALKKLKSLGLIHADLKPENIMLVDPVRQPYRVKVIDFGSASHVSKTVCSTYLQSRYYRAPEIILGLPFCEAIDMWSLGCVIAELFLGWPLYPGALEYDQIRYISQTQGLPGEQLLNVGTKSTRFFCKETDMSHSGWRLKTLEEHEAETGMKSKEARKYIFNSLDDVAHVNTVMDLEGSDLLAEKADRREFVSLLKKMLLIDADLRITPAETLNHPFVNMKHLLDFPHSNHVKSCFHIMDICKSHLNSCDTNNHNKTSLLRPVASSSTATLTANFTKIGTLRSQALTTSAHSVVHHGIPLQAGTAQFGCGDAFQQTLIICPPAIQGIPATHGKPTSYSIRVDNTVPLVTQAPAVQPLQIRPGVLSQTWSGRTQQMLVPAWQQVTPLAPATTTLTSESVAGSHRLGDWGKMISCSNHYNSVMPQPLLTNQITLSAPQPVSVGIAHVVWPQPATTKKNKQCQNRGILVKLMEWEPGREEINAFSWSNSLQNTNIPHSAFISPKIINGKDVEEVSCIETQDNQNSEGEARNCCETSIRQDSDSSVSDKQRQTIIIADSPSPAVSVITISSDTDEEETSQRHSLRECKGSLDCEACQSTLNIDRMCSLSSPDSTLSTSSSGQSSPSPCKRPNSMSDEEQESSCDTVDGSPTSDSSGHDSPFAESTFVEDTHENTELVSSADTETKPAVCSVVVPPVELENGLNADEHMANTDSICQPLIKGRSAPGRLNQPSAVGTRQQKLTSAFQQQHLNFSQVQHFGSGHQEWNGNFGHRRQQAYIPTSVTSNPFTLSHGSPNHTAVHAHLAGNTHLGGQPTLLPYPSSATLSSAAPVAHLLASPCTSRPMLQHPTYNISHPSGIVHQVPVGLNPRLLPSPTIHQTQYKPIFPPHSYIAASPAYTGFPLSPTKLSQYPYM
Chain of Maternal embryonic leucine zipper kinase (Homo sapiens) (Q14680 whole entry, looked up): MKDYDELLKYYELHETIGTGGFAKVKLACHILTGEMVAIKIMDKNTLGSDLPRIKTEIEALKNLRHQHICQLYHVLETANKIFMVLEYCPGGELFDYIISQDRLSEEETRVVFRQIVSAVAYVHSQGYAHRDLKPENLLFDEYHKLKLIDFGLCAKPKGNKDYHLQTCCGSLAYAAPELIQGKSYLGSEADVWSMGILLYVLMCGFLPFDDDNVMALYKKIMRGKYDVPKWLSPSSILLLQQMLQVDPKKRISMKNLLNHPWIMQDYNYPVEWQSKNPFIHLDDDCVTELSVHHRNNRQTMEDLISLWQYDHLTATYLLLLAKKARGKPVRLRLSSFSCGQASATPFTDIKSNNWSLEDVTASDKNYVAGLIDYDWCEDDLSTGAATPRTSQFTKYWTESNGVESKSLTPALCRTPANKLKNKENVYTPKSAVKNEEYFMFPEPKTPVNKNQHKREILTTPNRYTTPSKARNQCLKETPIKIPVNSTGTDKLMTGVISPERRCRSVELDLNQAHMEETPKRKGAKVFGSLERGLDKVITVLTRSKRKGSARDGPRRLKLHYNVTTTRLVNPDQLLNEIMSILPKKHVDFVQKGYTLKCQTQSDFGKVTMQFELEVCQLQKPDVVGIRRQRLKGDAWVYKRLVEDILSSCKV
Chain of Serine/threonine-protein kinase Chk2 (Homo sapiens) (O96017 whole entry): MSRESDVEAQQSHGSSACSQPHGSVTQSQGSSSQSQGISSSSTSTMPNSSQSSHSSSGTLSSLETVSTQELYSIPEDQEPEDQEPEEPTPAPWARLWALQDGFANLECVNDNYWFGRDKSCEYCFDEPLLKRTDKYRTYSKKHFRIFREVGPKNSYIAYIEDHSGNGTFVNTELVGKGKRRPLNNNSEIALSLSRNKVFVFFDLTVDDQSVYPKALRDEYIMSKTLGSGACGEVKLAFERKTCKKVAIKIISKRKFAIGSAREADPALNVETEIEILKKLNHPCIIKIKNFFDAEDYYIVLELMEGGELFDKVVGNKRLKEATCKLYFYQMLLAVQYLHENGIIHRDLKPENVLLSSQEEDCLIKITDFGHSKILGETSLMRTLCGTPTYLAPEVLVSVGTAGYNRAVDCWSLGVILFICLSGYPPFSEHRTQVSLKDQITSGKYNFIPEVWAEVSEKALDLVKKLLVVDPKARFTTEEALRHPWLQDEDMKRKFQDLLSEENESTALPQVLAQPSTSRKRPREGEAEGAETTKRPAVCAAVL
Chain of Ribosomal protein S6 kinase alpha-5 (Homo sapiens) (O75582 whole entry, looked up): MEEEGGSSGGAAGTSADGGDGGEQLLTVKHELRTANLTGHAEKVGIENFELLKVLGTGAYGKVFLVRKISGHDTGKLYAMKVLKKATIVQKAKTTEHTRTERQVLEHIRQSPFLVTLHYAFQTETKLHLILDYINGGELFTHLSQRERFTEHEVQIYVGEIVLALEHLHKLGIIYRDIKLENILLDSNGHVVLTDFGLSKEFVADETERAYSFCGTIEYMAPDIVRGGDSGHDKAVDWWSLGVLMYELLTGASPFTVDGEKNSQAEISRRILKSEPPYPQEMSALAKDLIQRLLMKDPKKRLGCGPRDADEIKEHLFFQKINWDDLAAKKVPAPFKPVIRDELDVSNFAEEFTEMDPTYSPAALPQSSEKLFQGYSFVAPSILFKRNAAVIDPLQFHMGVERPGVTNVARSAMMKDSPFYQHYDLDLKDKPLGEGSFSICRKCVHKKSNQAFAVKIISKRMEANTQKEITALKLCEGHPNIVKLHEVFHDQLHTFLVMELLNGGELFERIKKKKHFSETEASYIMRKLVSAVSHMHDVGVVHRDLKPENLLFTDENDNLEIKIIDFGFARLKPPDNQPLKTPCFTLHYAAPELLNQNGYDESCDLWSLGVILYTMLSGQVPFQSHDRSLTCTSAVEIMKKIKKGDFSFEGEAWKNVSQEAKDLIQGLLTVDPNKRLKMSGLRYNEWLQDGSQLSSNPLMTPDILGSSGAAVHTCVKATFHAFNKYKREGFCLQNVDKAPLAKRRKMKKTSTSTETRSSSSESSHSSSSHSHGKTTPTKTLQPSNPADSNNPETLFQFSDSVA

Activity [1] | Activity [2] | Activity [3] | Activity [4] | Activity [5] | Activity [6] | Activity [7] | Activity [8] | Activity [9] | Activity [10] | Activity [11] | Structure (SMILES)
88% | 64% | 55% | 102% | 90% | 63% | 71% | 61% |  |  |  | O=Cc1c[nH]c2c1ccc1c3ccccc3[nH]c12
94% | 106% | 103% | 116% | 92% | 77% | 94% | 82% | 89% | 73% | 29% | c1ccc2c(c1)[nH]c1c3cc[nH]c3ccc21
116% | 97% | 95% | 102% | 101% | 82% | 90% | 93% | 86% | 58% | 38% | c1ccc2c(c1)[nH]c1c2ccc2cc[nH]c21
105% | 100% | 109% | 113% | 105% | 96% | 84% | 89% | 86% | 89% | 102% | O=Cc1c[nH]c2ccc3c4ccccc4[nH]c3c12
